Several values for one entry are separate records, joined by “and”; a condition that tells them apart may be missing. Equal values may be shown once. Activity calls are given as the source filed them. The rule behind the calls is not given here. Where a SMILES comes first, the peptide text is derived from it. Bridges are numbered along the chain shown (N, C = ends). [ ]: non-standard residue; d: D form. The star is where a group is joined. X1 = CC[C@H](C)CCCCC(=O)*; dDab = NCC[C@@H](N)C(=O)O; Dab = NCC[C@H](N)C(=O)O
What was measured:
Escherichia coli [1] = test: Antibacterial activity against Escherichia coli ATCC 25922 assessed as fold increase in MIC incubated for 24 hrs in presence of Na+ ions by CLSI based broth microdilution method; type: functional
Method in brief: (§1)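 E. coli MICs by CLSI broth microdilution in cation-adjusted Mueller Hinton broth. […] Inoculum was 10^6 CFU/mL with 2-fold serial peptide dilutions, incubated 24 h at 37 °C. MIC is the lowest concentration inhibiting growth. Three independent assays, each in triplicate.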

Escherichia coli [2] = test: Antibacterial activity against Escherichia coli ATCC 25922 assessed as fold increase in MIC incubated for 24 hrs in presence of Mg2+ ions by CLSI based broth microdilution method; type: functional; method in brief: as §1
Escherichia coli [3] = test: Antibacterial activity against Escherichia coli ATCC 25922 assessed as fold increase in MIC incubated for 24 hrs in presence of NH4+ ions by CLSI based broth microdilution method; type: functional; method in brief: as §1
Escherichia coli [4] = test: Antibacterial activity against Escherichia coli ATCC 25922 assessed as fold increase in MIC incubated for 24 hrs in presence of Ca2+ ions by CLSI based broth microdilution method; type: functional; method in brief: as §1
Staphylococcus aureus [5] = test: Antibacterial activity against methicillin resistant Staphylococcus aureus ATCC BAA 1556 assessed as fold increase in MIC incubated for 24 hrs in presence of Na+ ions by CLSI based broth microdilution method; type: functional
Method in brief: (§2)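 CLSI broth microdilution. Overnight cultures diluted in cation-adjusted Mueller Hinton broth to 10^6 CFU/mL, mixed 1:1 with 2-fold serial peptide dilutions, 24 h at 37 °C. […] MIC is the lowest concentration inhibiting growth. Three independent assays in triplicate.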

Staphylococcus aureus [6] = test: Antibacterial activity against methicillin resistant Staphylococcus aureus ATCC BAA 1556 assessed as fold increase in MIC incubated for 24 hrs in presence of NH4+ ions by CLSI based broth microdilution method; type: functional; method in brief: as §2
Staphylococcus aureus [7] = test: Antibacterial activity against methicillin resistant Staphylococcus aureus ATCC BAA 1556 assessed as fold increase in MIC incubated for 24 hrs in presence of Mg2+ ions by CLSI based broth microdilution method; type: functional; method in brief: as §2
Staphylococcus aureus [8] = test: Antibacterial activity against methicillin resistant Staphylococcus aureus ATCC BAA 1556 assessed as fold increase in MIC incubated for 24 hrs in presence of K+ ions by CLSI based broth microdilution method; type: functional; method in brief: as §2
Escherichia coli [9] = test: Antibacterial activity against Escherichia coli ATCC 25922 assessed as fold increase in MIC incubated for 24 hrs in presence of K+ ions by CLSI based broth microdilution method; type: functional; method in brief: as §1
Klebsiella pneumoniae = test: Antibacterial activity against Klebsiella pneumoniae ATCC BAA 1705 assessed as inhibition of bacterial growth incubated for 24 hrs by CLSI based broth microdilution method; type: functional; conditions: read-out: MIC
Staphylococcus aureus [10] = test: Antibacterial activity against methicillin resistant Staphylococcus aureus ATCC BAA 1556 assessed as fold increase in MIC incubated for 24 hrs in presence of Ca2+ ions by CLSI based broth microdilution method; type: functional; method in brief: as §2
Staphylococcus aureus [11] = test: Antibacterial activity against Staphylococcus aureus ATCC 29213 assessed as inhibition of bacterial growth incubated for 24 hrs by CLSI based broth microdilution method; type: functional
Escherichia coli [12] = test: Antibacterial activity against Escherichia coli ATCC 25922 assessed as inhibition of bacterial growth incubated for 24 hrs by CLSI based broth microdilution method; type: functional
Staphylococcus aureus [13] = test: Antibacterial activity against methicillin resistant Staphylococcus aureus ATCC BAA 1556 assessed as inhibition of bacterial growth incubated for 24 hrs by CLSI based broth microdilution method; type: functional
Pseudomonas aeruginosa = test: Antibacterial activity against Pseudomonas aeruginosa […] assessed as inhibition of bacterial growth incubated for 24 hrs by CLSI based broth microdilution method; type: functional
Cell membrane [14] = test: Disruption of cell membrane in methicillin resistant Staphylococcus aureus ATCC BAA 1556 assessed as increase in PI fluorescence intensity at MIC measured after 1 hrs by PI staining based flow cytometric analysis; type: subcellular
Method in brief: (§3)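 Mid-log cells grown in Mueller Hinton broth, washed in 10 mM Tris pH 7.4, 10^7 CFU/mL, treated at MIC and 4× MIC for 1 h. Pelleted, washed, PI-stained for 15 min at 37 °C in the dark, then counted by flow cytometry for % PI-positive cells. PBS-treated cells as negative control, 10% Triton X-100 as positive control. Run in triplicate; two-tailed unpaired t-test.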

Cell membrane [15] = test: Disruption of cell membrane in methicillin resistant Staphylococcus aureus ATCC BAA 1556 assessed as increase in PI fluorescence intensity at 4 times of MIC measured after 1 hrs by PI staining based flow cytometric analysis; method in brief: as §3
Cell membrane [16] = test: Disruption of cell membrane in Escherichia coli ATCC BAA-2452 assessed as increase in PI fluorescence intensity at 4 times of MIC measured after 1 hrs by PI staining based flow cytometric analysis; type: subcellular
Method in brief: (§4)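 Mid-log E. coli ATCC BAA-2452 grown in Mueller Hinton broth, washed thrice and resuspended at 10^7 CFU/mL in 10 mM Tris pH 7.4. […] Controls: PBS (negative) and 10% Triton X-100 (positive). Triplicate; two-tailed unpaired t-test.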

Cell membrane [17] = test: Disruption of cell membrane in Escherichia coli ATCC BAA-2452 assessed as increase in PI fluorescence intensity at MIC measured after 1 hrs by PI staining based flow cytometric analysis; type: subcellular; method in brief: as §4

In the case of H-RWIRRWIRWWRR-NH2, the “fold change (FC)” value (Escherichia coli [1]) is reported as 2, the “fold change (FC)” value (Escherichia coli [2]) is reported as 2 and the “fold change (FC)” value (Escherichia coli [3]) is reported as 2. For the same compound, the “fold change (FC)” value (Escherichia coli [4]) was 2, the “fold change (FC)” value (Staphylococcus aureus [5]) was 2 and the “fold change (FC)” value (Staphylococcus aureus [6]) was 2. The “fold change (FC)” value (Staphylococcus aureus [7]) was 2, the “fold change (FC)” value (Staphylococcus aureus [8]) was 2 and the “fold change (FC)” value (Escherichia coli [9]) was 2. For the same compound, the MIC (Klebsiella pneumoniae) was 12.5 µg/mL and the “fold change (FC)” value (Staphylococcus aureus [10]) was 2.
H-ARRWWRRW-NH2 was tested, and the MIC (Staphylococcus aureus [11]) was 100 µg/mL, the MIC (Escherichia coli [12]) was > 100 µg/mL and > 78.7 µM and the MIC (Staphylococcus aureus [13]) was 100 µg/mL and > 78.7 µM. For the same compound, the MIC (Pseudomonas aeruginosa) was greater than 100 µg/mL and the MIC (Klebsiella pneumoniae) was greater than 100 µg/mL.
For H-RWARRWARWWRR-NH2, the MIC (Escherichia coli [12]) was > 100 µg/mL and > 54.3 µM, the MIC (Pseudomonas aeruginosa) was 100 µg/mL and the MIC (Klebsiella pneumoniae) was greater than 100 µg/mL.
With H-RAWRRWWARA-NH2 the MIC (Staphylococcus aureus [11]) was > 100 µg/mL and > 70.7 µM, the MIC (Escherichia coli [12]) was > 100 µg/mL and > 70.7 µM and the MIC (Staphylococcus aureus [13]) was > 100 µg/mL and > 70.7 µM. The MIC (Pseudomonas aeruginosa) was greater than 100 µg/mL and the MIC (Klebsiella pneumoniae) was greater than 100 µg/mL.
For H-RWWRRAWR-NH2, the MIC (Staphylococcus aureus [11]) was > 100 µg/mL and > 78.7 µM, the MIC (Escherichia coli [12]) was > 100 µg/mL and > 78.7 µM and the MIC (Staphylococcus aureus [13]) was > 100 µg/mL and > 78.7 µM. It also gave an MIC (Pseudomonas aeruginosa) greater than 100 µg/mL and an MIC (Klebsiella pneumoniae) greater than 100 µg/mL.
H-KWAKKWAKWWKK-NH2 was tested, and the MIC (Staphylococcus aureus [11]) was 100 µg/mL, the MIC (Escherichia coli [12]) was > 100 µg/mL and > 59.8 µM and the MIC (Staphylococcus aureus [13]) was 100 µg/mL. It also gave an MIC (Pseudomonas aeruginosa) greater than 100 µg/mL and an MIC (Klebsiella pneumoniae) greater than 100 µg/mL.
For H-RAWRAWWRRA-NH2, the MIC (Staphylococcus aureus [11]) was > 100 µg/mL and > 70.7 µM, the MIC (Escherichia coli [12]) was > 100 µg/mL and > 70.7 µM and the MIC (Staphylococcus aureus [13]) was > 100 µg/mL and > 70.7 µM. The MIC (Pseudomonas aeruginosa) was greater than 100 µg/mL and the MIC (Klebsiella pneumoniae) was greater than 100 µg/mL.
For H-AAWRRWWRRA-NH2, the MIC (Staphylococcus aureus [11]) was > 100 µg/mL and > 70.7 µM, the MIC (Escherichia coli [12]) was > 100 µg/mL and > 70.7 µM and the MIC (Staphylococcus aureus [13]) was > 100 µg/mL and > 70.7 µM. The MIC (Pseudomonas aeruginosa) was greater than 100 µg/mL and the MIC (Klebsiella pneumoniae) was greater than 100 µg/mL.
In the case of H-RWARRAWRAW-NH2, the MIC (Staphylococcus aureus [11]) is reported as > 100 µg/mL and > 70.7 µM, the MIC (Escherichia coli [12]) is reported as > 100 µg/mL and > 70.7 µM and the MIC (Staphylococcus aureus [13]) is reported as > 100 µg/mL and > 70.7 µM. It also gave an MIC (Pseudomonas aeruginosa) greater than 100 µg/mL and an MIC (Klebsiella pneumoniae) greater than 100 µg/mL.
In the case of H-RWARRWWR-NH2, the MIC (Staphylococcus aureus [11]) is reported as > 100 µg/mL and > 78.7 µM, the MIC (Escherichia coli [12]) is reported as > 100 µg/mL and > 78.7 µM and the MIC (Staphylococcus aureus [13]) is reported as > 100 µg/mL and > 78.7 µM. It also gave an MIC (Pseudomonas aeruginosa) greater than 100 µg/mL and an MIC (Klebsiella pneumoniae) greater than 100 µg/mL.
For H-RAWRRAWRAW-NH2, the MIC (Staphylococcus aureus [11]) was > 100 µg/mL and > 70.7 µM, the MIC (Escherichia coli [12]) was > 100 µg/mL and > 70.7 µM and the MIC (Staphylococcus aureus [13]) was > 100 µg/mL and > 70.7 µM. The MIC (Pseudomonas aeruginosa) was greater than 100 µg/mL and the MIC (Klebsiella pneumoniae) was greater than 100 µg/mL.
H-KWIKKWIKWWKK-NH2 was tested, and the “fold change (FC)” value (Escherichia coli [1]) was 2, the “fold change (FC)” value (Escherichia coli [2]) was 2 and the “fold change (FC)” value (Escherichia coli [3]) was 2. For the same compound, the “fold change (FC)” value (Escherichia coli [4]) was 2, the “fold change (FC)” value (Staphylococcus aureus [5]) was 2 and the “fold change (FC)” value (Staphylococcus aureus [6]) was 2. The “fold change (FC)” value (Staphylococcus aureus [7]) was 2, the “fold change (FC)” value (Staphylococcus aureus [8]) was 2 and the “fold change (FC)” value (Escherichia coli [9]) was 2. The “fold change (FC)” value (Staphylococcus aureus [10]) was 2.
H-RWARRWWRA-NH2 was tested, and the MIC (Staphylococcus aureus [11]) was > 100 µg/mL and > 74.5 µM, the MIC (Escherichia coli [12]) was > 100 µg/mL and > 74.5 µM and the MIC (Staphylococcus aureus [13]) was > 100 µg/mL and > 74.5 µM. The MIC (Pseudomonas aeruginosa) was greater than 100 µg/mL and the MIC (Klebsiella pneumoniae) was greater than 100 µg/mL.
For `CC[C@H](C)CCCCC(=O)N[C@@H](CCN)C(=O)N[C@H](C(=O)N[C@@H](CCN)C(=O)N[C@H]1CCNC(=O)[C@H]([C@@H](C)O)NC(=O)[C@H](CCN)NC(=O)[C@H](CCN)NC(=O)[C@H](CC(C)C)NC(=O)[C@@H](Cc2ccccc2)NC(=O)[C@@H](CCN)NC1=O)[C@@H](C)O` (X1-[Dab]T[Dab][Dab][dDab][dF]L[Dab][Dab]T; lactam 4-C), the Activity (Cell membrane [14]) was “inactive”, the Activity (Cell membrane [15]) was “inactive” and the Activity (Cell membrane [16]) was “inactive”. For the same compound, the Activity (Cell membrane [17]) was “inactive”.
In the case of H-RRWRRWW-NH2, the MIC (Staphylococcus aureus [11]) is reported as 100 µg/mL, the MIC (Escherichia coli [12]) is reported as > 100 µg/mL and > 83.3 µM and the MIC (Staphylococcus aureus [13]) is reported as 100 µg/mL. The MIC (Pseudomonas aeruginosa) was greater than 100 µg/mL and the MIC (Klebsiella pneumoniae) was greater than 100 µg/mL.
In the case of H-WRRWWRR-NH2, the MIC (Staphylococcus aureus [11]) is reported as 100 µg/mL, the MIC (Escherichia coli [12]) is reported as > 100 µg/mL and > 83.3 µM and the MIC (Staphylococcus aureus [13]) is reported as 100 µg/mL. For the same compound, the MIC (Pseudomonas aeruginosa) was greater than 100 µg/mL and the MIC (Klebsiella pneumoniae) was greater than 100 µg/mL.
For H-AWWRRAWRR-NH2, the MIC (Staphylococcus aureus [11]) was > 100 µg/mL and > 74.5 µM, the MIC (Escherichia coli [12]) was > 100 µg/mL and > 74.5 µM and the MIC (Staphylococcus aureus [13]) was > 100 µg/mL and > 74.5 µM. It also gave an MIC (Pseudomonas aeruginosa) greater than 100 µg/mL and an MIC (Klebsiella pneumoniae) greater than 100 µg/mL.
